{"data": "Measurements gathered from unrelated publications", "target": "Mitogen-activated protein kinase 11 (MAPK11, Homo sapiens, UniProt Q15759)", "note": "Compare with care: the assays were run in different laboratories."}
{"Structure (SMILES)": "c1ccc(CNc2nc(N3CCOc4ccccc43)nc3c2CCCC3)cc1", "effect on": "target engagement in cells", "mode": "inhibitor", "method": "chemoproteomics", "concentration": "20 mM", "quantity": "inhibition", "value": "-9.7%"}
{"Structure (SMILES)": "N#CC1c2c([nH]c3c(Cl)c(Cl)ccc23)C(=O)NC12CCCCC2 (racemic)", "effect on": "thermal stability", "method": "DSF", "concentration": "10 µM", "quantity": "ΔTm", "value": "-0.1 °C"}
{"Structure (SMILES)": "COc1cc(Cl)c(C(=O)N[C@@H](CN[C@H]2CC[C@@H](N)CC2)Cc2ccc(C#N)cc2)cc1-c1ccc(CN[C@H](C)c2ccc(C)cc2)o1", "effect on": "enzyme activity", "mode": "inhibitor", "concentration": "1 µM", "quantity": "remaining activity", "value": "92%"}
{"Structure (SMILES)": "Cc1sc(C(=O)NC2COC2)cc1-n1cc(NC(=O)Nc2c(F)cccc2Cl)cn1", "effect on": "enzyme activity", "mode": "inhibitor", "concentration": "10 µM", "quantity": "remaining activity", "value": "94.3%"}
{"Structure (SMILES)": "Nc1ncnc2occ(-c3ccc(NC(=O)Nc4cc(C(F)(F)F)ccc4F)cc3)c12", "effect on": "cell-free assay", "mode": "inhibitor", "concentration": "20 µM", "quantity": "remaining signal", "value": "0%"}
{"Structure (SMILES)": "CC/C(=N\\NC(=O)NCc1cccc(O)c1)c1ccc(O)c(C)c1O", "effect on": "enzyme activity", "mode": "inhibitor", "concentration": "0.1 µM", "quantity": "inhibition", "value": "0.5%"}
{"Structure (SMILES)": "O=C(NS(=O)(=O)c1ccc(NCC2CCOCC2)c([N+](=O)[O-])c1)c1ccc(N2CCN(Cc3ccc(C(F)(F)F)cc3-c3ccc(Cl)cc3)CC2)cc1Oc1cnc2[nH]ccc2c1", "effect on": "cell-free assay", "method": "competition with immobilised ligand", "concentration": "1 µM", "quantity": "remaining binding", "value": "78%"}
{"Structure (SMILES)": "CS(=O)(=O)Nc1cccc(-c2csc(NC(=O)CSc3nc4nccnc4c(=O)n3CCc3ccccc3)n2)c1", "effect on": "enzyme activity", "mode": "inhibitor", "concentration": "10 µM", "quantity": "inhibition", "value": "7%"}
{"Structure (SMILES)": "COc1cc2ncnc(Nc3ccc(Oc4ccccc4)c(C)c3C)c2cc1OC", "effect on": "enzyme activity", "mode": "inhibitor", "concentration": "1 µM", "quantity": "inhibition", "value": "6%"}
{"Structure (SMILES)": "O=C1NC(=O)c2cc(Nc3ccc(F)cc3)c(Nc3ccc(F)cc3)cc21", "effect on": "cell-free assay", "concentration": "0.5 µM", "quantity": "remaining signal", "value": "94.6%"}
{"Structure (SMILES)": "CNCc1ccc(-c2cc(-c3nc(-c4ccc(S(=O)(=O)C(C)C)cc4)cnc3N)on2)cc1", "effect on": "enzyme activity", "mode": "inhibitor", "concentration": "2 µM", "quantity": "inhibition", "value": "11%"}
{"Structure (SMILES)": "CCCCNc1ncc2c(-c3ccc(F)cc3)nn(C[C@H]3CC[C@H](N)CC3)c2n1", "effect on": "target engagement in cells", "mode": "inhibitor", "method": "chemoproteomics", "concentration": "20 mM", "quantity": "inhibition", "value": "36.9%"}
{"Structure (SMILES)": "Cn1c2c(c3ccc(Cl)c(Cl)c31)C(C#N)C1(CCNCC1)NC2=O (racemic)", "effect on": "thermal stability", "method": "DSF", "concentration": "10 µM", "quantity": "ΔTm", "value": "0.2 °C"}
{"Structure (SMILES)": "Cc1ccc(Nc2nccc(N(C)c3ccc4c(C)n(C)nc4c3)n2)cc1S(N)(=O)=O", "effect on": "enzyme activity", "mode": "inhibitor", "concentration": "0.3 µM", "quantity": "inhibition", "value": "-6%"}
{"Structure (SMILES)": "CCC(=O)N[C@@H]1CC[C@H](C(=O)N(C)c2ccc(-c3nc4ccccc4o3)cc2)C1", "effect on": "cell-free assay", "method": "competition with immobilised ligand", "concentration": "1 µM", "quantity": "remaining binding", "value": "83%"}
{"Structure (SMILES)": "CC(C)(C)c1nc2c(s1)c1nc(N)ncc1c1ccc(NS(=O)(=O)c3c(F)cccc3F)c(F)c12", "effect on": "enzyme activity", "mode": "inhibitor", "method": "radiometric", "concentration": "1 µM", "quantity": "remaining activity", "value": "101%"}
{"Structure (SMILES)": "Cn1c2c(c3ccc(Cl)c(Cl)c31)C(C#N)C1(CCOCC1)NC2=O (centres unmarked)", "effect on": "thermal stability", "method": "DSF", "concentration": "10 µM", "quantity": "ΔTm", "value": "0.4 °C"}
{"Structure (SMILES)": "Nc1nc(NC2CCCCC2)sc1C(=O)c1ccccc1", "effect on": "enzyme activity", "mode": "inhibitor", "concentration": "10 µM", "quantity": "remaining activity", "value": "22%"}
{"Structure (SMILES)": "Cn1nc(C(=O)NCc2ccc(C(=O)O)cc2)cc1-c1ccc2[nH]ccc2c1", "effect on": "cell-free assay", "method": "competition with immobilised ligand", "concentration": "0.1 µM", "quantity": "remaining binding", "value": "86%"}
{"Structure (SMILES)": "Cc1ccc(C(=O)Nc2ccc(CN3CCN(C)CC3)c(C(F)(F)F)c2)cc1C#Cc1cnc2cccnn12", "effect on": "enzyme activity", "mode": "inhibitor", "concentration": "23.5 nM", "quantity": "remaining activity", "value": "63%"}
{"Structure (SMILES)": "Cn1c(=O)n(-c2ccc(C(C)(C)C#N)cc2)c2c3cc(-c4cnc5ccccc5c4)ccc3ncc21", "effect on": "enzyme activity", "mode": "inhibitor", "concentration": "10 µM", "quantity": "remaining activity", "value": "96%"}
{"Structure (SMILES)": "Cn1c2c(c3ccc(Cl)c(Cl)c31)C(C#N)C1(CCCC1)NC2=O (centres unmarked)", "effect on": "thermal stability", "method": "DSF", "concentration": "10 µM", "quantity": "ΔTm", "value": "0.9 °C"}
{"Structure (SMILES)": "CN([C@@H]1CCc2c(CC(=O)O)c3ccccc3n2C1)S(=O)(=O)c1ccc(F)cc1", "effect on": "cell-free assay", "method": "competition with immobilised ligand", "concentration": "1 µM", "quantity": "remaining binding", "value": "88%"}
{"Structure (SMILES)": "CC(C)(C)C(=O)c1sc(NC2CCCCC2)nc1N", "effect on": "enzyme activity", "mode": "inhibitor", "concentration": "10 µM", "quantity": "remaining activity", "value": "82%"}
{"Structure (SMILES)": "O=C(Nc1ccc(Oc2ccc(F)cc2)cc1)N1CCc2ncccc2[C@H]1c1ccc(F)cc1", "effect on": "cell-free assay", "method": "competition with immobilised ligand", "concentration": "1 µM", "quantity": "remaining binding", "value": "100%"}
{"Structure (SMILES)": "Cc1cc(NC(=O)c2cccc3cc(-c4cccc5[nH]nc(N)c45)ccc23)ccc1F", "effect on": "enzyme activity", "mode": "inhibitor", "concentration": "0.1 µM", "quantity": "activity vs control", "value": "69%"}
{"Structure (SMILES)": "CNCc1ccccc1-c1csc([C@H](C)Nc2nc(C)nc3cc(OC)c(OC)cc23)c1", "effect on": "cell-free assay", "method": "competition with immobilised ligand", "concentration": "1 µM", "quantity": "remaining binding", "value": "100%"}
{"Structure (SMILES)": "CCN(CC)CCNC(=O)c1c(C)[nH]c(/C=C2\\C(=O)Nc3ccc(F)cc32)c1C", "effect on": "enzyme activity", "mode": "inhibitor", "concentration": "10 µM", "quantity": "inhibition", "value": "3%"}
{"Structure (SMILES)": "C[S+]([O-])c1ccc(-c2nc(-c3ccncc3)c(-c3ccc(F)cc3)[nH]2)cc1 (centres unmarked)", "effect on": "cell-free assay", "concentration": "0.5 µM", "quantity": "remaining signal", "value": "68.9%"}
{"Structure (SMILES)": "CN(c1ncccc1CNc1nc(Nc2ccc3c(c2)CC(=O)N3)ncc1C(F)(F)F)S(C)(=O)=O", "effect on": "enzyme activity", "mode": "inhibitor", "concentration": "1 µM", "quantity": "inhibition", "value": "7.8%"}
{"Structure (SMILES)": "Cn1c2c(c3ccccc31)C(C#N)C(C)(C)NC2=O (centres unmarked)", "effect on": "thermal stability", "method": "DSF", "concentration": "10 µM", "quantity": "ΔTm", "value": "-0.7 °C"}
{"Structure (SMILES)": "COc1ccc2c(O[C@@H]3C[C@H]4C(=O)N[C@]5(C(=O)O)CC5/C=C\\CCCCC[C@H](NC(=O)OC5CCCC5)C(=O)N4C3)cc(-c3csc(NC(=O)C(C)C)n3)nc2c1C (some centres unmarked)", "effect on": "cell-free assay", "method": "competition with immobilised ligand", "concentration": "1 µM", "quantity": "remaining binding", "value": "100%"}
{"Structure (SMILES)": "COc1cc(Nc2cnc(C#N)c(O[C@H](C)CN(C)C)n2)ncc1-c1cnn(C)c1", "effect on": "enzyme activity", "mode": "inhibitor", "method": "radiometric", "concentration": "1 µM", "quantity": "remaining activity", "value": "96%"}
{"Structure (SMILES)": "O=C(O)[C@H]1[C@H](Cn2nnc3ccccc3c2=O)CC[C@@H]1C(=O)c1ccc(OCCC2CCOCC2)cc1", "effect on": "cell-free assay", "method": "competition with immobilised ligand", "concentration": "1 µM", "quantity": "remaining binding", "value": "78%"}
{"Structure (SMILES)": "Cn1c2c(c3ccc(Cl)c(Cl)c31)C(C#N)C1(CCN(C(=O)OC(C)(C)C)CC1)NC2=O (racemic)", "effect on": "thermal stability", "method": "DSF", "concentration": "10 µM", "quantity": "ΔTm", "value": "-0.8 °C"}
{"Structure (SMILES)": "Oc1cccc(-c2nc(N3CCOCC3)c3oc4ncccc4c3n2)c1", "effect on": "cell-free assay", "concentration": "0.5 µM", "quantity": "remaining signal", "value": "103%"}
{"Structure (SMILES)": "Cn1c2c(Cl)c(Cl)ccc2c2cc(N)[nH]c(=O)c21", "effect on": "thermal stability", "method": "DSF", "concentration": "10 µM", "quantity": "ΔTm", "value": "1.8 °C"}
{"Structure (SMILES)": "Cc1ccc(NC(=O)c2ccc(C)c(C(F)(F)F)c2)cc1C#Cc1nn(C2CCC(O)CC2)c2ncnc(N)c12 (centres unmarked)", "effect on": "cell-free assay", "concentration": "10 µM", "quantity": "remaining signal", "value": "-2%"}
